Compound activity from PubChem BioAssay.
Hits are enriched below; roughly 1.7% of the tested compounds scored in any of these assays.
Rev-RRE block = disrupts HIV-1 Rev binding to RRE RNA | Rev peptide-RRE RNA binding, FRET | inhibition, % at 8 µM | AID 704 | hit rate 0.79% among 97,000 | P05866;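 active = inhibition above the screen-wide mean plus 3 SD, cut at about 35% in these data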;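 also: 0% = median DMSO wells and 100% = median Neomycin B control wells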
Target sequence (P05866 whole entry, looked up): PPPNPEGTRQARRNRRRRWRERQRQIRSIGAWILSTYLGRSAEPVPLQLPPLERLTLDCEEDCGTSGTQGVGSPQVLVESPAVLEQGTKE
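Test system: Cy5-tagged RRE RNA duplex with fluorescein-tagged Rev peptide | Read-out: % inhibition of FRET ratio versus controls | Probe or stimulus: Labelled Rev peptide | Incubation: 5 min RNA-compound premix plus 15 min binding step, 25 °C | Technique: FRET fluorescence readout | Benchmarks: DMSO low control, neomycin B high control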
GALR2 agonist = agonists of human galanin receptor 2 (GALR2). O43603. GALR2-expressing cells, agonist activation read-out. activation, % (concentration not given with the values). hit rate 0.48% among 140,000. AID 803; in the data active = activation above about 5%, passing the limit was not always enough;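 also: 0% = vehicle buffer wells and 100% = reference agonist at full effect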
Target sequence (O43603 whole entry, looked up): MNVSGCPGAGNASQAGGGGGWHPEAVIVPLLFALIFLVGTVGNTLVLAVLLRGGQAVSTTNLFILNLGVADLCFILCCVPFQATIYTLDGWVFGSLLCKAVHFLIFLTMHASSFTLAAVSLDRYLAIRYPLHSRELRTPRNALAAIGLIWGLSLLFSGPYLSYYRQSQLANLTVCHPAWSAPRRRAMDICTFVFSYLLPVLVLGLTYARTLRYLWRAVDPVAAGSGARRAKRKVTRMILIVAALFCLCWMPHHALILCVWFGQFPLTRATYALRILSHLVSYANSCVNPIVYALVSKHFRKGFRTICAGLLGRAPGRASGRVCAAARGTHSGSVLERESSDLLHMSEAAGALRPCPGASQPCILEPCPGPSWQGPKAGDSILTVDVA
EphB4 ephrin blk = blocks human EphB4 binding to ephrin-B2; P54760; hit rate 0.15% among 97,000; inhibition, % at 7 µM; EphB4 LBD / TNYL-RAW-Alexa532 peptide, fluorescence polarization;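 active = inhibition above the screen-wide mean inhibition plus 3 SD, cut at about 15% in these data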;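 also: 0% = DMSO wells and 100% = excess unlabeled TNYL-RAW peptide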
GALR2 antag = antagonists of human galanin receptor 2 (GALR2). hit rate 0.39% among 140,000. O43603. inhibition, % at 4 µM. GALR2-expressing cells, antagonist mode. AID 828; in the data active = inhibition above about 27%;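 also: cells stimulated with galanin 1-16 at roughly its EC80; 0% = agonist challenge control and 100% = basal control without agonist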
S1P2 antag = antagonists of human S1P2 receptor | hit rate 0.21% among 97,000 | O95136 | cell-based S1P2 antagonist assay, inhibition at 5 uM | inhibition, % at 5 µM | AID 736; in the data active = inhibition above about 45%;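 also: CRE beta-lactamase reporter cells expressing human S1P2 stimulated with S1P; 0% = agonist at EC80 alone and 100% = agonist plus reference antagonist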
S1P2 agonist = agonists of human S1P2 receptor | O95136 | S1P2-expressing cell line, agonist reporter read-out | activation, % at 4.5 µM | hit rate 0.46% among 97,000 | AID 729; in the data active = activation above about 16%;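 also: 0% = vehicle low control and 100% = maximal reference agonist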
* = called active by the depositor; [ ] = another dose, or the depositor's remark.

Screening CC(C)(C)C(=O)N=C1SC2CS(=O)(=O)CC2N1c1ccc2c(c1)OCO2 (stereo not drawn) returned Rev-RRE block 6, GALR2 agonist -1, EphB4 ephrin blk -10, GALR2 antag -3, S1P2 antag -14 and S1P2 agonist -3.
For CCCCN1C(=O)/C(=C/C=C2\N(C)c3ccccc3C2(C)C)SC1=S the results were Rev-RRE block 140*[fluorescence artefact?], GALR2 agonist -2, EphB4 ephrin blk 12, GALR2 antag -4, S1P2 antag 3 and S1P2 agonist -4.
For Cc1cc(N)n2ncc(-c3ccc(Cl)cc3)c2n1 the results were Rev-RRE block 1, GALR2 agonist -2, EphB4 ephrin blk 4, GALR2 antag 17, S1P2 antag -18 and S1P2 agonist -2.
Screening Cc1cc(C)c(S(=O)(=O)Nc2ccc(O)cc2)cc1C returned Rev-RRE block 1, GALR2 agonist 0, EphB4 ephrin blk -8, GALR2 antag -1, S1P2 antag -7 and S1P2 agonist 65*.
`CC1(C)Cc2ccccc2-c2nnc(SCC(=O)Nc3nc4ccccc4s3)n21` gave Rev-RRE block 5, GALR2 agonist 1, EphB4 ephrin blk 18*, GALR2 antag -4, S1P2 antag 3 and S1P2 agonist -6.
`O=C(COc1ccc(Br)cc1)N1CCC(c2ccccc2)C1` (stereo not drawn) gave Rev-RRE block 10, GALR2 agonist -2, EphB4 ephrin blk 10, GALR2 antag 10, S1P2 antag 12 and S1P2 agonist -2.
Screening CCSc1nnc(-c2sc3nnc(-c4ccccc4)c(-c4ccccc4)c3c2N)o1 returned Rev-RRE block 117*[fluorescence artefact?], GALR2 agonist -3, EphB4 ephrin blk 3, GALR2 antag 4, S1P2 antag 11 and S1P2 agonist -10.
`Cc1cc(C(=O)COC(=O)CN=C2NS(=O)(=O)c3ccccc32)c(C)n1CCc1ccc(Cl)cc1` gave GALR2 agonist -1 and GALR2 antag 13.
CC1=C(C#N)C(c2ccoc2)C(C(=O)OCc2ccccc2)=C(N)S1 (stereo not drawn) was read as Rev-RRE block 18, GALR2 agonist -1, EphB4 ephrin blk 9, GALR2 antag 4, S1P2 antag 16 and S1P2 agonist -3.
CONc1nc(NC(C)(C)C)nc(OCC#N)n1 was read as GALR2 agonist -1 and GALR2 antag 4.
Clc1ccc(N2N=C(c3cccs3)CC2c2ccco2)cc1 (stereo not drawn) was read as Rev-RRE block 4, GALR2 agonist 70*, EphB4 ephrin blk -6, GALR2 antag -5, S1P2 antag -78 and S1P2 agonist 102*.
`O=C1NNC(=O)C2C3C=CC(C4CC34)C12` (stereo not drawn) gave Rev-RRE block 12, GALR2 agonist -2, EphB4 ephrin blk 1, GALR2 antag -8, S1P2 antag -6 and S1P2 agonist -4.
`CCc1nc(SCCO)c2oc3ccccc3c2n1` gave Rev-RRE block 5, GALR2 agonist -2, EphB4 ephrin blk -5, GALR2 antag 5, S1P2 antag -32 and S1P2 agonist 2.
`N#C/C(=C/c1ccc(N2CCCCCC2)o1)c1cccc(F)c1` gave Rev-RRE block 105*[fluorescence artefact?], GALR2 agonist -2, EphB4 ephrin blk -1, GALR2 antag 11, S1P2 antag 50* and S1P2 agonist -4.
Cn1c2ccc(Cl)cc2c2nc3ccccc3nc21 was read as Rev-RRE block 7, GALR2 agonist -1, EphB4 ephrin blk -5, GALR2 antag 1, S1P2 antag -53 and S1P2 agonist 24*.
Screening COc1ccc(S(=O)(=O)N2CC3C4C=CC(C4)C3C2)cc1 (stereo not drawn) returned Rev-RRE block 5, GALR2 agonist 0, EphB4 ephrin blk 2, GALR2 antag 9, S1P2 antag 19 and S1P2 agonist -9.
For N#CCSc1nc2cc(C(=O)N3CCCC3)ccc2c(=O)n1Cc1ccccc1 the results were Rev-RRE block 7, GALR2 agonist 1, EphB4 ephrin blk 0, GALR2 antag -4, S1P2 antag -3 and S1P2 agonist 0.
Screening COc1ccc(Cn2c(N)c(C#N)c3nc4ccccc4nc32)cc1OC returned Rev-RRE block 25, GALR2 agonist 3, EphB4 ephrin blk 0, GALR2 antag -9, S1P2 antag -85 and S1P2 agonist 21*.
`CCOC(=O)c1ccc(N=C2S/C(=C\c3cc(C)n(-c4cccnc4)c3C)C(=O)N2C)cc1` gave Rev-RRE block -10, GALR2 agonist -1, EphB4 ephrin blk 3, GALR2 antag -21, S1P2 antag -15 and S1P2 agonist -8.
COC(=O)[C@@H]1C[C@]2(OC(=O)c3ccccc3)C=CC(=O)C[C@@H]2N1C(=O)OCc1ccccc1 was read as GALR2 agonist -1 and GALR2 antag 28*.
`COC(=O)C1=CN(CCCN2CCCC2=O)C=C(C(=O)OC)C1c1cccs1` gave Rev-RRE block 12, GALR2 agonist 4, EphB4 ephrin blk -3, GALR2 antag 2, S1P2 antag 8 and S1P2 agonist -1.
Screening CSc1nnc(-c2cnccn2)n1CCCN1CCCC1=O returned GALR2 agonist -2 and GALR2 antag 1.
CCSc1nnc([C@H](C)NC(=O)OC(C)(C)C)o1 was read as Rev-RRE block -1, GALR2 agonist -1, EphB4 ephrin blk 8, GALR2 antag 5, S1P2 antag 14 and S1P2 agonist -13.
Screening COc1c(Cl)cc(C(=O)Nc2ccccc2C(=O)O)cc1Cl returned Rev-RRE block 3, GALR2 agonist -2, EphB4 ephrin blk 3, GALR2 antag 4, S1P2 antag 3 and S1P2 agonist -5.
Screening CCOc1ccc(NC(=O)CN(c2ccc([N+](=O)[O-])cc2)S(=O)(=O)c2ccccc2)cc1 returned GALR2 agonist 0 and GALR2 antag -9.
O=C(/C=C/c1cn(CC(O)CN2CCCCCC2)c2ccccc12)c1cccs1 (stereo not drawn) was read as GALR2 agonist 2 and GALR2 antag 20.
CCOC(=O)c1ccc(-n2nc(C(F)(F)F)c3c(C)cc(=O)oc32)cc1 was read as Rev-RRE block 6, GALR2 agonist -3, EphB4 ephrin blk 6, GALR2 antag -4, S1P2 antag 0 and S1P2 agonist -4.
CCNc1c2c3c(cccc3n(C)c1=O)C(=O)c1ccccc1-2 was read as Rev-RRE block 142*[fluorescence artefact?], GALR2 agonist -1, EphB4 ephrin blk 26*, GALR2 antag 7, S1P2 antag 5 and S1P2 agonist -3.
For CCOC(=O)C1=C(Cc2ccc(C)cc2)C(=O)c2ccccc2C1=O the results were Rev-RRE block -86, GALR2 agonist -3, EphB4 ephrin blk -2, GALR2 antag 16, S1P2 antag 9 and S1P2 agonist -1.
